Converted amounts (≈) assume the structure as drawn.
Experiments:
[1] = Pseudo-first-order Rate constant for hydrolysis at pH 10; assay type: ADME; settings: buffer
Method in brief: (§1)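 Pseudo-first-order loss of parent lactam followed by HPLC at 35 °C. Lactam was 3.6×10^-4 to 1×10^-3 M in aqueous KCl at ionic strength 0.5, with pH held by NaOH on a pH-stat. Values were measured at pH 10 directly, or at pH 9 (×10) or pH 11 (÷10), taking k_obsd as proportional to [OH−].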

[2] = system: Klebsiella pneumoniae; experiment: Minimum inhibitory concentration (MIC), tested against Klebsiella pneumoniae X68; assay type: functional
[3] = system: Providencia rettgeri; experiment: Minimum inhibitory concentration (MIC), tested against Providencia rettgeri C24; assay type: functional
[4] = Rate constant for hydrolysis at pH 10; assay type: ADME; settings: buffer; method in brief: as §1
[5] = system: Streptococcus pyogenes; experiment: Minimum inhibitory concentration (MIC), tested against Streptococcus pyogenes C203.; assay type: functional
[6] = Rate constant for hydrolysis at pH 9; assay type: ADME; settings: buffer
Method in brief: (§2)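 Constant-pH hydrolysis (pH 9 or 11) was run on a pH-stat with NaOH addition, and loss of lactam (3.6×10^-4 to 1×10^-3 M) was followed by HPLC. Ionic strength was 0.5 with KCl. A pseudo-first-order rate constant was obtained from the disappearance time course.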

[7] = Rate constant for hydrolysis at pH 11; assay type: ADME; settings: buffer; method in brief: as §2

CC1(C)S[C@@H]2[C@H](NC(=O)COc3ccccc3)C(=O)N2[C@H]1C(=O)O [PENICILLIN V]
k [1]: 0.248 h⁻¹

CO/N=C(\C(=O)NC1CN2CC(C(=O)O)=C(C(=O)O)N2C1=O)c1csc(N)n1 (stereo unspecified)
MIC [2]: 64 µg/mL (≈ 156 µM) | MIC [3]: 8 µg/mL (≈ 19.5 µM) | k [4]: 0.324 h⁻¹ | MIC [5]: 8 µg/mL (≈ 19.5 µM)

C[C@H]1[C@H](NC(=O)/C(=N\OC(C)(C)C(=O)O)c2csc(N)n2)C(=O)N1S(=O)(=O)O [AZTREONAM]
k [1]: 0.4 h⁻¹

CO/N=C(\C(=O)NC1CN2CC(c3cccs3)=C(C(=O)O)N2C1=O)c1csc(N)n1 (stereo unspecified)
MIC [2]: > 128 µg/mL | MIC [3]: > 128 µg/mL | k [4]: 0.19 h⁻¹ | MIC [5]: > 128 µg/mL

CO/N=C(\C(=O)NC1CN2N(C1=O)C(C(=O)O)=C(C(=O)OC)C2(C)C)c1csc(N)n1 (stereo unspecified)
MIC [2]: > 128 µg/mL | MIC [3]: > 128 µg/mL | k [4]: 0.769 h⁻¹ | MIC [5]: 64 µg/mL (≈ 141 µM)

CO/N=C(\C(=O)NC1CN2CC(C#N)=C(C(=O)O)N2C1=O)c1csc(N)n1 (stereo unspecified)
MIC [2]: 0.5 µg/mL (≈ 1.28 µM) | MIC [3]: 0.25 µg/mL (≈ 0.639 µM) | k [6]: 17.3 h⁻¹ | MIC [5]: 0.5 µg/mL (≈ 1.28 µM)

N[C@@H](C(=O)N[C@@H]1C(=O)N2C(C(=O)O)=C(Cl)CS[C@H]12)c1ccccc1.O [CEFACLOR]
k [1]: 0.944 h⁻¹

CO/N=C(\C(=O)NC1CN2CC(c3ccccc3)=C(C(=O)O)N2C1=O)c1csc(N)n1 (stereo unspecified)
MIC [2]: > 128 µg/mL | MIC [3]: > 128 µg/mL | k [4]: 0.146 h⁻¹ | MIC [5]: > 128 µg/mL

CC(=O)OCC1=C(C(=O)O)N2C(=O)[C@@H](NC(=O)Cc3cccs3)[C@H]2SC1 [CEPHALOTHIN]
k [1]: 0.317 h⁻¹

CC1=C(C(=O)O)N2C(=O)[C@@H](NC(=O)[C@H](N)c3ccccc3)[C@H]2SC1 [CEPHALEXIN ANHYDROUS]
k [1]: 0.0685 h⁻¹

CO/N=C(\C(=O)NC1CN2N(C1=O)C(C(=O)O)=C(C(=O)O)C2(C)C)c1csc(N)n1 (stereo unspecified)
MIC [2]: > 128 µg/mL | MIC [3]: > 128 µg/mL | MIC [5]: > 128 µg/mL | k [7]: 0.0111 h⁻¹

CO/N=C(\C(=O)NC1CN2CC(S(C)(=O)=O)=C(C(=O)O)N2C1=O)c1csc(N)n1 (stereo unspecified)
MIC [2]: 0.25 µg/mL (≈ 0.562 µM) | MIC [3]: 0.06 µg/mL (≈ 0.135 µM) | k [6]: 14.8 h⁻¹ | MIC [5]: 0.25 µg/mL (≈ 0.562 µM)

CO/N=C(\C(=O)NC1CN2CC(C(=O)OC)=C(C(=O)O)N2C1=O)c1csc(N)n1 (stereo unspecified)
MIC [2]: 8 µg/mL (≈ 18.9 µM) | MIC [3]: 1 µg/mL (≈ 2.36 µM) | k [6]: 4.74 h⁻¹ | MIC [5]: 4 µg/mL (≈ 9.43 µM)

CC(C)(O/N=C(\C(=O)N[C@@H]1C(=O)N2C(C(=O)[O-])=C(C[n+]3ccccc3)CS[C@H]12)c1csc(N)n1)C(=O)O [CEFTAZIDIME]
k [1]: 1.3 h⁻¹

CO/N=C(\C(=O)NC1CN2CC(C(=O)Nc3ccccc3)=C(C(=O)O)N2C1=O)c1csc(N)n1 (stereo unspecified)
MIC [2]: 32 µg/mL (≈ 65.9 µM) | MIC [3]: 8 µg/mL (≈ 16.5 µM) | k [6]: 2.33 h⁻¹ | MIC [5]: 1 µg/mL (≈ 2.06 µM)

CO/N=C(\C(=O)NC1CN2CC(C(C)=O)=C(C(=O)O)N2C1=O)c1csc(N)n1 (stereo unspecified)
MIC [2]: 2 µg/mL (≈ 4.9 µM) | MIC [3]: 0.25 µg/mL (≈ 0.612 µM) | k [6]: 7.24 h⁻¹ | MIC [5]: 0.5 µg/mL (≈ 1.22 µM)
